Assay results reported in ChEMBL document CHEMBL1125309, “Discovery of a novel class of orally active, non-peptide angiotensin II antagonists” (J Med Chem, 1992).
Each block holds one molecule with its values, some of them ahead of it.

Tests used:
[1] = biological target: T1, Type-1 angiotensin II receptor (Oryctolagus cuniculus, UniProt P34976); test: Compound was evaluated for in vitro potency against angiotensin II receptor, type 1 in isolated rabbit aorta; assay type: tissue-based; conditions: read-out: pA2 (converted)
T1 sequence (P34976 whole entry): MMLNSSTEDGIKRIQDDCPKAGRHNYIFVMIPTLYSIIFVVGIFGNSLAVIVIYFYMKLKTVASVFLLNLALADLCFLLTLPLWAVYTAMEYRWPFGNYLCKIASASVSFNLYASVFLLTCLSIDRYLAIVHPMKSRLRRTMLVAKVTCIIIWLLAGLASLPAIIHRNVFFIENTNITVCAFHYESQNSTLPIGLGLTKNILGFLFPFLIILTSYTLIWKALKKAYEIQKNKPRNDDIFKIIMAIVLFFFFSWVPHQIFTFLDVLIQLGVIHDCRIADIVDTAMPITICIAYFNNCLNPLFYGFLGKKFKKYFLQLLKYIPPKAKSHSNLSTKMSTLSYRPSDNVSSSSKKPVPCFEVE
In short: (§1)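 Isolated rabbit aortic ring preparation contracted with angiotensin II; concentration–response curves to AII run in the presence of antagonist; parallel rightward shifts analysed by Schild analysis to give pA2 and slope.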

[2] = biological target: T2, Type-1 angiotensin II receptor B (Rattus norvegicus, UniProt P29089); test: Compound was evaluated for binding affinity against angiotensin II receptor, type 1 in rat liver
T2 sequence (P29089 whole entry): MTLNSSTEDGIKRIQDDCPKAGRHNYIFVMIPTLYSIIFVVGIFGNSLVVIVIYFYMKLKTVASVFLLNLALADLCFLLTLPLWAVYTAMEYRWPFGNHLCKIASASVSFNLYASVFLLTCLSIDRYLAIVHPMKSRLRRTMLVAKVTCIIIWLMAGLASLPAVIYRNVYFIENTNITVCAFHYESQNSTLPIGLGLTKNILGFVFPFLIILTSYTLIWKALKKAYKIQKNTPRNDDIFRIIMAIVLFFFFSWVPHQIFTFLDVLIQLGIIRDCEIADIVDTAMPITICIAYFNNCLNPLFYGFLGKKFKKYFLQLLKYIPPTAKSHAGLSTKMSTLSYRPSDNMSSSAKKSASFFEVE

[3] = biological target: T1, Type-1 angiotensin II receptor; test: Compound was evaluated for in vitro potency against Angiotensin II receptor, type 1 in isolated rabbit aorta; value ranges from 7.13-7.17; conditions: read-out: pA2 (converted); in short: as §1
[4] = biological target: T1, Type-1 angiotensin II receptor; test: Compound was evaluated for in vitro potency against Angiotensin II receptor, type 1 in isolated rabbit aorta; value ranges from 5.53-5.69; conditions: read-out: pA2 (converted); in short: as §1
[5] = biological target: T1, Type-1 angiotensin II receptor; test: Compound was evaluated for in vitro potency against angiotensin II receptor, type 1 in isolated rabbit aorta; value ranges from 8.08-8.22; conditions: read-out: pA2 (converted); in short: as §1
[6] = biological target: T1, Type-1 angiotensin II receptor; test: Compound was evaluated for in vitro potency against angiotensin II receptor, type 1 in isolated rabbit aorta; value ranges from 8.70-8.83; conditions: read-out: pA2 (converted); in short: as §1
[7] = biological target: T2, Type-1 angiotensin II receptor B; test: Compound was evaluated for binding affinity against AT1 receptor in rat liver
In short: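 Displacement of [125I]saralasin from AT1 receptors in rat liver membranes; compounds tested at multiple concentrations as required; Ki derived from the binding curves.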

[8] = biological target: T1, Type-1 angiotensin II receptor; test: Compound was evaluated for in vitro potency against AT1 receptor in isolated rabbit aorta; value ranges from 7.91-7.97; conditions: read-out: pA2 (converted); in short: as §1

SMILES: CCCN(Cc1ccc(-c2ccccc2-c2nnn[nH]2)cc1)c1ncccc1C(=O)O
Ki [2]: 0.76 nM

SMILES: O=C(O)c1cncnc1NCc1ccc(-c2ccccc2-c2nn[nH]n2)cc1
Kb [4]: 2950 nM

SMILES: CCCCN(Cc1ccc(-c2ccccc2-c2nnn[nH]2)cc1)c1nc(C)ccc1C(=O)O
Kb [5]: 8.32 nM
Ki [2]: 122 nM

SMILES: CCCCN(Cc1ccc(-c2ccccc2-c2nnn[nH]2)cc1)c1ncncc1C(=O)O
Ki [2]: 3.13 nM
Kb [1]: 0.117 nM

Second part, the molecule after the results:

Kb [1]: 0.316 nM
SMILES: CCCCN(Cc1ccc(-c2ccccc2-c2nn[nH]n2)cc1)c1ncccc1C(=O)O

Kb [3]: 74.1 nM
SMILES: CCCCc1ncc(C(=O)O)c(N(C)Cc2ccc(-c3ccccc3-c3nn[nH]n3)cc2)n1

Kb [6]: 2 nM
SMILES: CCN(Cc1ccc(-c2ccccc2-c2nn[nH]n2)cc1)c1ncccc1C(=O)O

Ki [2]: 15.3 nM
SMILES: CCCCN(Cc1ccc(-c2ccccc2-c2nn[nH]n2)cc1)c1nc(C)ncc1C(=O)O

Ki [2]: 2.78 nM
SMILES: CCCN(Cc1ccc(-c2ccccc2-c2nn[nH]n2)cc1)c1nc(C)ncc1C(=O)O

Ki [7]: 198 nM
Kb [8]: 12.3 nM
SMILES: CCCCc1ncc(C(=O)O)c(NCc2ccc(-c3ccccc3-c3nn[nH]n3)cc2)n1
